Hits are enriched below; roughly 3.9% of the tested compounds scored in any of these assays.
TMEM16A act – TMEM16A chloride channel activators or potentiators, primary screen, cell-based, HTS. hit rate 0.3% among 340,000. HEK293 TMEM16A/YFP-H148Q/I152L, iodide quench fluorescence; stronger effect = lower value. Anoctamin-1 (Mus musculus), Q8BHY3. B-score at 10 µM;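 active = fluorescence-ratio B-score plate-corrected deviation score at least 3 library SD below zero, with starting fluorescence score within 5 deviations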;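 also: channel opened by trigger with iodide after compound preincubation; score built on the fluorescence ratio of max minus min over baseline; more negative score means more quench and so TMEM16A activation or potentiation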
TMEM16A inh – TMEM16A chloride channel inhibitors, primary screen, cell-based, HTS; normalized B-score (activity score, 25-100; higher = stronger inhibition) at 10 µM; Anoctamin-1 (Mus musculus), Q8BHY3; hit rate 1.2% among 310,000; HEK293 TMEM16A/YFP iodide influx fluorescence, ionomycin;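 active = ratio plate-corrected score three or more library SD toward inhibition, starting fluorescence score within five deviations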;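 also: score derived from kinetic fluorescence span divided by baseline fluorescence per well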
TAAR1 agonist – human TAAR1 agonists, primary screen, Fluo-8 calcium fluorescence, CHO RD-HGA16 cells | Trace amine-associated receptor 1 (Homo sapiens), Q96RJ0 | vehicle wells 0%, saturating PEA agonist 100% | activation, % at 3 µM | hit rate 0.99% among 360,000 | AID 624467, 2012;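 active = activation above the mean activation of all test compounds in the run plus 3 SD, cut at about 38% in these data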
Target sequence (Q96RJ0 whole entry, looked up): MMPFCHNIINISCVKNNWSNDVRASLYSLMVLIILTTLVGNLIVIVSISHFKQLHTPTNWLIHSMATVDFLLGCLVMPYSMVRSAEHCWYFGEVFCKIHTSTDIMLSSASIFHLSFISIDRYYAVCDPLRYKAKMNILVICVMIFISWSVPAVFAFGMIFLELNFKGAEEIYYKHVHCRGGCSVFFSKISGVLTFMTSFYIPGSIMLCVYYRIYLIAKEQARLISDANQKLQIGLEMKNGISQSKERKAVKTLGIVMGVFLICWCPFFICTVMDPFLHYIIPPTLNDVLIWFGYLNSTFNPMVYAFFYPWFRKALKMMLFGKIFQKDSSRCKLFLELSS
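System: CHO RD-HGA16 cells carrying human TAAR1 plus Gα16; Incubation: 17-24 h seeding, 75 min 37 °C dye, 30 min RT; Measured by: Fluo-8 fluorescence, 5 s baseline then 140 s kinetic read; Control set: DMSO and PEA EC100; Replication: single well for each compound.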
CRFR2-BP antag – antagonists of CRF-BP/CRF-R2 complex, primary screen, cell-based, HEK293, calcium dye fluorescence, uHTS. CRF-induced calcium fluorescence. inhibition, % at 11.8 µM. hit rate 0.59% among 350,000. AID 588475, 2011;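 active = inhibition of the ligand-induced calcium signal above about 50% at the single tested concentration, limit read from the data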
CRFR2-BP ag – agonists of CRF-BP/CRF-R2 complex, primary screen, cell-based, HEK293, calcium dye fluorescence, uHTS | calcium dye fluorescence (FLIPR); percent of saturating CRF peptide response | activation, % at 13.2 µM | hit rate 0.46% among 350,000;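 active = activation of at least 50%, plus an integration ratio under a set limit after plate pattern correction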;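 also: plate controls were neutral control wells without compound for no effect and CRF at EC100 for full effect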
TAAR1 antag – human TAAR1 antagonists, primary screen, Fluo-8 calcium fluorescence, CHO RD-HGA16 cells; Trace amine-associated receptor 1 (Homo sapiens), Q96RJ0; antagonist; inhibition, % at 3 µM; hit rate 1.5% among 360,000;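 active = inhibition above a per-plate cutoff, the mean inhibition of test compounds on that plate plus 3 SD, cut at about 49% in these data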;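 also: 0% = DMSO plus EC80 beta-PEA response and 100% = DMSO alone without agonist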
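Test system: CHO RD-HGA16 cells bearing hTAAR1 | Reagent: β-PEA, EC80 | Compound dosing: 3 µM, single point | Schedule: Dye loading 75 min at 37 °C, then 30 min room temperature | Signal: Calcium fluorescence with Fluo-8 | Evaluation: Percent inhibition of PEA-evoked calcium signal, max/basal emission ratio | Control set: DMSO-only wells and EC80 β-PEA-stimulated wells | Repeats: Singlicate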
The depositor's hits bear a star; i = inactive; . = not tested or not shown.

SMILES	TMEM16A act	TMEM16A inh	TAAR1 agonist	CRFR2-BP antag	CRFR2-BP ag	TAAR1 antag
CC(C)CC(NC(=O)c1ccccc1)C(=O)N/N=C/c1ccco1 (configuration not stated)	i	i	25.8	-127.8	177.9*	10.8
NC(=O)c1ccc(S(=O)(=O)N2CCSCC2)cc1	i	i	6.5	0.6	0.4	-15.2
O=C1CC(Nc2cc(=O)[nH]c(=O)[nH]2)C(=O)N1c1ccccc1Cl (configuration not stated)	i	i	2.8	82.3*	2.4	-11.4
COC(=O)c1cccc(NC(=O)CCSc2ccc(Cl)cc2)c1C	i	i	77.4*	1.1	5.3	91.3*
COc1cccc(N(C(=O)c2snc(C(N)=O)c2N)C(C(=O)NCc2ccccc2)c2ccc(O)cc2)c1 (configuration not stated)	i	i	9.2	2.8	0.6	54.0*
CC1=C(C(=O)OC(C)(C)C)C(c2cccc3ccccc23)NC(=O)N1 (configuration not stated)	.	i	7.9	65.4*	0.1	-17.2
CC(C)[C@H](NC(=O)N1CCOCC1)C(=O)N1CCC[C@H]1C(=O)NCc1ccccc1	.	.	0.5	.	.	12.5
C/C(=N\NC(=O)c1nnn(-c2nonc2N)c1-c1ccc(Cl)c(Cl)c1)c1ccncc1	i	i	14.6	-15.3	2.3	-2.0
O=C(COC(=O)CCc1ccc(S(=O)(=O)N2CCOCC2)cc1)NC(=O)NC1CCCCC1	i	i	18.5	-5.0	-0.3	16.5
CN1CCN(C2CCCCC2NS(=O)(=O)c2ccc(Cl)cc2)CC1 (configuration not stated)	i	i	.	-1.6	-0.5	.
N#Cc1c(NC(=O)c2ccccc2Cl)n(Cc2ccccc2)c2nc3ccccc3nc12	i	100*	10.8	3.4	8.8	45.8
Cc1cccc(-n2ccc(=O)c(C(=O)Nc3ccc(S(=O)(=O)Nc4nccc(C)n4)cc3)n2)c1	i	i	0.5	-5.1	3.0	-27.7
COCCn1c(C)cc(C(=O)CSc2ccc(NC(C)=O)cc2)c1C	i	i	6.7	-128.9	62.4*	1.4
Cc1ccc(S(=O)(=O)N2CCCN(c3nc4cc(C)ccc4cc3C#N)CC2)cc1	-14*	i	-1.7	-43.0	10.8	3.7
CC(C)c1ccc(S(=O)(=O)N2CCN(C(=O)C3CCCC3)CC2)cc1	i	i	5.1	10.6	-0.4	-1.2
c1ccc(OCCNc2ccn3nc(-c4ccc(OCCN5CCOCC5)cc4)cc3n2)cc1	.	.	20.0	.	.	61.4*
O=C(Nc1cccc(S(=O)(=O)N2CCOCC2)c1)c1ccc(Cl)c([N+](=O)[O-])c1	i	i	26.2	-3.8	-0.2	13.5
CCOc1ccccc1CN1C(=O)NC2(CCCCCC2)C1=O	i	i	0.0	10.3	0.2	-22.3
COc1ccc(N=C2SC(CC(=O)Nc3ccccc3)C(=O)N2Cc2ccccn2)cc1 (configuration not stated)	-5.75*	i	1.9	-14.8	-0.3	5.0
Cc1ccc(Nc2nc(NCCO)c3ccccc3n2)cc1C	i	i	38.8*	-3.6	0.3	-11.3
O=C(Nc1cccc(-c2cnc3ccccc3n2)c1)c1ccccc1	i	i	9.5	28.0	-2.3	-2.2
CCN1CCN(c2nc(Nc3ccc(NC(C)=O)cc3)nc(Nc3ccc(NC(C)=O)cc3)n2)CC1	i	i	-1.4	-7.6	-1.0	-3.4
CCNC(=O)C1(C)CCN1CCS(=O)(=O)c1ccc(C)cc1 (configuration not stated)	.	.	0.1	.	.	1.0
COc1ccccc1NS(=O)(=O)c1cc([N+](=O)[O-])ccc1N/N=C/c1c[nH]c2ccccc12	i	i	12.2	-58.3	36.6	53.9*
O=C(Nc1cccc(C(F)(F)F)c1)N(Cc1ccc(Cl)cc1)CC(O)C(F)(F)F (configuration not stated)	i	100*	10.7	-7.5	-0.9	38.4
SMILES	TMEM16A act	TMEM16A inh	TAAR1 agonist	CRFR2-BP antag	CRFR2-BP ag	TAAR1 antag
CCOc1cc(CNCc2ccncc2)cc(Br)c1OCc1ccccc1F	i	25*	8.1	-26.3	2.7	35.0
CN(CCCNC(=O)CCC(=O)N1CCOc2ccc(Cl)cc21)Cc1ccccc1	i	i	3.6	6.2	-2.1	-43.5
Cc1ccccc1CN1[C@@H](C)[C@H](c2ccccc2)Oc2cccc(N3CCCC(C)C3)c2S1(=O)=O (some centres not stated)	.	.	1.4	.	.	-20.8
CC(C)N1CCc2c(sc(NC(=O)c3ccc(S(=O)(=O)N4CCOCC4)cc3)c2C#N)C1	i	i	.	-64.9	131.1*	.
O=C(Nc1ccc(C(=O)N2CCCC2)cc1)C1CCC1	.	.	6.9	-7.4	-0.2	-18.4
Cc1c(-c2ccc(Cl)cc2)[n+](=O)c(-c2ccccc2)cn1[O-]	i	i	0.1	110.8*	-0.4	0.8
Cc1[nH]n(-c2ccccc2)c(=O)c1N=Nc1ccc2c(c1)OCCO2	i	i	1.1	7.3	-1.1	-16.8
Cc1oc(-c2ccccc2Cl)nc1CS(=O)(=O)CC(=O)N1CCOCC1	i	i	0.2	31.5	-4.8	-4.2
COc1cccc2cc(CC(=O)c3ccc(C)cc3C)c(=O)oc12	i	i	7.0	-9.6	-9.1	46.4
COc1ccc(CC(=O)OCC(=O)Nc2ccc3[nH]c(=O)[nH]c3c2)cc1OC	.	.	1.2	7.3	-1.7	-4.2
COc1ccc(NC(=O)C(Sc2ccccc2)c2ccccc2)c(OC)c1 (configuration not stated)	i	i	5.9	51.1*	2.4	27.8
COc1ccc2c(c1)-c1nc(/N=C/c3ccc(O)cc3)sc1CC2	i	i	4.5	90.6*	2.2	-15.0
O=C(Cc1cccs1)Nc1nnc(Cc2ccccc2)s1	i	i	19.0	-5.5	-0.4	11.4
COc1ccc(NC(=O)c2cc(C3CCCCN3C(=O)c3ccc(Cl)cc3)on2)c(C)c1 (configuration not stated)	.	.	4.7	.	.	-8.9
